# Source: PubChem BioAssay AID623894 (Johns Hopkins Ion Channel Center, 2012)
# “And” between values parts separate entries of the source, which are not always exact repeats. Identical values can stand only once. The source made the active and inactive calls.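 Rule for the calls: active = peak inhibition above 30% of the KCNK3 potassium channel at some dose, plus a fitted dose response curve; inactive = no inhibition at any dose, or no fitted curve.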
# Biological target: Potassium channel subfamily K member 3 (Rattus norvegicus) (UniProt O54912)
# Assay: rat KCNK3 off-target channel block – cell-based, FluxOR thallium flux, CRC set 3, selectivity assay for KCNK9 inhibitor project, SAR follow-up (AID 623894)
# Conditions: KCNK3-expressing cell line, FluxOR thallium flux fluorescence
# Summary of the method: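 Test system: tetracycline-induced KCNK3 CHO cells; Incubation: dye loading 90 min, compound exposure 20 min, room temperature, dark; Signal: kinetic thallium-flux fluorescence with FluxOR dye, 110 s post-stimulus.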
# Potassium channel subfamily K member 3 (Rattus norvegicus), sequence (O54912 whole entry, looked up): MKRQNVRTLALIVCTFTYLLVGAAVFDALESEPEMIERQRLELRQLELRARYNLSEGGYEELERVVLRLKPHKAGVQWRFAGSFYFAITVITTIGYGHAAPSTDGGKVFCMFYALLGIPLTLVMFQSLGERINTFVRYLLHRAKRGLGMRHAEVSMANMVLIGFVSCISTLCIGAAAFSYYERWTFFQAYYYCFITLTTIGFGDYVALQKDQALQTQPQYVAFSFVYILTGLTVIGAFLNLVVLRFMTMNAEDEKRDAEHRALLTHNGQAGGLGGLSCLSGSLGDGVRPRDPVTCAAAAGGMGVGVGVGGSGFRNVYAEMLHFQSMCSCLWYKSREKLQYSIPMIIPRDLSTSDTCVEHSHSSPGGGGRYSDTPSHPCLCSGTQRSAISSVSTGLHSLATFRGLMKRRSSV
row,IC50,Structure (SMILES)
1,24800 nM,CC(C1CC2CCC1C2)n1c(SCC(=O)N2CCN(C)CC2)nnc1-c1ccco1 (configuration not stated)
2,1170 nM,CC([C@@H]1CC2CC[C@H]1C2)n1c(-c2ccsc2)n[nH]c1=S (some centres not stated)
3,201 nM,COc1ccc(CC(=O)NCc2ccccc2-c2ccccc2C(=O)NCc2ccc(F)cc2F)cc1
4,1860 nM,CC(C1CC2CCC1C2)n1c(SCCc2ccccn2)nnc1-c1ccco1 (configuration not stated)
5,1100 nM,COc1cccc(-c2n[nH]c(=S)n2[C@H](C)[C@@H]2CC3CC[C@H]2C3)c1
6,30300 nM,COc1ccc(NC(=O)CSc2nnc(-c3ccco3)n2C(C)C2CC3CCC2C3)cc1OC (configuration not stated)
7,4720 nM,CC(C1CC2CCC1C2)n1c(-c2ccco2)nn(CCc2ccncc2)c1=S (configuration not stated)
8,1660 nM,CC(C1CC2CCC1C2)n1c(SCCc2cccc(O)c2)nnc1-c1ccco1 (configuration not stated)
9,5880 nM,C[C@H](C1CCCCC1)n1c(-c2ccccc2F)n[nH]c1=S
10,1740 nM,COc1cccc(-c2nnc(SSc3nnc(-c4cccc(OC)c4)n3C(C)C3CC4CCC3C4)n2C(C)C2CC3CCC2C3)c1 (configuration not stated)
11,12400 nM,COc1cccc(-c2n[nH]c(=S)n2[C@H](C)C2CCCCC2)c1
12,893 nM,COc1cccc(CCSc2nnc(-c3ccco3)n2C(C)C2CC3CCC2C3)c1 (configuration not stated)
13,159 nM,C[C@H]([C@@H]1CC2CC[C@H]1C2)n1c(-c2ccco2)n[nH]c1=S
14,10700 nM,CC(C1C[C@H]2CCC1C2)n1c(-c2ccsc2)n[nH]c1=S (some centres not stated)
15,2190 nM,COc1ccc(CSc2nnc(-c3ccco3)n2C(C)C2CC3CCC2C3)cc1OC (configuration not stated)
16,322 nM,COc1ccc(C(=O)CCSc2nnc(-c3ccco3)n2C(C)C2CC3CCC2C3)cc1OC (configuration not stated)
17,121 nM,C[C@H]([C@@H]1CC2CC[C@H]1C2)n1c(-c2ccccc2F)n[nH]c1=S
18,818 nM and 6590 nM,C[C@@H]([C@@H]1CC2CC[C@H]1C2)n1c(-c2ccco2)n[nH]c1=S
19,6030 nM,C[C@H](C1CCCCC1)n1c(-c2ccsc2)n[nH]c1=S

# Same assay, conditions: KCNK3-expressing cell line, FluxOR thallium flux fluorescence; at 30 µM (top of the series)
row,"flux ratio, lower = inhibition",Structure (SMILES)
1,inactive,CC(C1CC2CCC1C2)n1c(N)nnc1-c1ccco1 (configuration not stated)
2,inactive,CC(C1CCN(C)CC1)n1c(-c2ccco2)n[nH]c1=S (configuration not stated)
3,inactive,CC(C1CC2CCC1C2)n1c(SCCN2CCOCC2)nnc1-c1ccco1 (configuration not stated)
